Measured values from ChEMBL document CHEMBL4138072, “Identification of mitoxantrone as a new inhibitor of ROS1 fusion protein in non-small cell lung cancer cells” (Medchemcomm, 2017).
Blank lines part the entries; values can stand above or below the compound they belong to. Calls of active or inactive are those of the source. No cut-off for these calls is given here.

How the values were obtained:
[1] = biological target: T1, Proto-oncogene tyrosine-protein kinase ROS (Homo sapiens, UniProt P08922); settings: HCC78, 2.5 uM
[2] = biological target: T1, Proto-oncogene tyrosine-protein kinase ROS; settings: HCC78, 2.5 uM; remark: listed apart in the source
[3] = biological target: T1, Proto-oncogene tyrosine-protein kinase ROS; settings: HCC78, 2.5 uM; remark: listed apart in the source
HCC78 [4] = test: Induction of apoptosis in human HCC78 cells assessed as late apoptotic cells level at 2.5 uM incubated fro 48 hrs by Annexin-V FITC and propidium iodide staining based flow cytometry (reference value: 13.8%); type: functional
HCC78 [5] = test: Induction of apoptosis in human HCC78 cells assessed as early apoptotic cells level at 2.5 uM incubated fro 48 hrs by Annexin-V FITC and propidium iodide staining based flow cytometry (reference value: 6.33%); type: functional
HCC78 [6] = test: Induction of apoptosis in human HCC78 cells assessed as necrotic cells level at 2.5 uM incubated fro 48 hrs by Annexin-V FITC and propidium iodide staining based flow cytometry (reference value: 0.06%); type: functional
HCC78 [7] = test: Induction of apoptosis in human HCC78 cells assessed as viable cells level at 2.5 uM incubated fro 48 hrs by Annexin-V FITC and propidium iodide staining based flow cytometry (reference value: 80.8%); type: functional
[8] = biological target: T1, Proto-oncogene tyrosine-protein kinase ROS; settings: HCC78, 2.5 uM; remark: listed apart in the source
[9] = biological target: T1, Proto-oncogene tyrosine-protein kinase ROS; test: Inhibition of ROS1 (unknown origin) using poly (Glu,Tyr)4:1 substrate and ATP incubated for 60 mins by ELISA
In short: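 Purified recombinant ROS1 on poly(Glu,Tyr)4:1-coated wells (20 μg/ml coating). Reaction run in HEPES pH 7.4 buffer with MgCl2, MnCl2, Na3VO4 and DTT, with 10 μmol/l ATP solution and compound in 1% DMSO, 60 min at 37 °C. Phosphotyrosine detected by PY99 antibody, then HRP anti-mouse IgG and o-phenylenediamine, read at A490. Inhibition calculated as % of DMSO control. IC50 derived from curves in two experiments.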

HCC78 [10] = test: Induction of apoptosis in human HCC78 cells assessed as necrotic cells level at 10 nM incubated fro 48 hrs by Annexin-V FITC and propidium iodide staining based flow cytometry (reference value: 0.06%); type: functional
[11] = biological target: T1, Proto-oncogene tyrosine-protein kinase ROS; test: Inhibition of ROS1 in human HCC78 cells assessed as reduction in ERK phosphorylation incubated for 48 hrs by Western blot method; type: cell-based
In short: (§1)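 HCC78 cells plated overnight in 6-well plates, treated for 48 h, then lysed in RIPA buffer with protease/phosphatase inhibitors. Equal protein loaded for SDS-PAGE and transferred to nitrocellulose. Blocked in 5% milk/TBST, probed overnight at 4 °C for p-ROS1, ROS1, p-STAT3, STAT3, p-AKT, AKT, p-ERK, ERK and GAPDH, and detected with fluorescent secondary antibodies on an infrared scanner.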

HCC78 [12] = test: Induction of apoptosis in human HCC78 cells assessed as early apoptotic cells level at 10 nM incubated fro 48 hrs by Annexin-V FITC and propidium iodide staining based flow cytometry (reference value: 6.33%); type: functional
HCC78 [13] = test: Induction of apoptosis in human HCC78 cells assessed as late apoptotic cells level at 10 nM incubated fro 48 hrs by Annexin-V FITC and propidium iodide staining based flow cytometry (reference value: 13.8%); type: functional
HCC78 [14] = test: Induction of apoptosis in human HCC78 cells assessed as viable cells level at 5 nM incubated fro 48 hrs by Annexin-V FITC and propidium iodide staining based flow cytometry (reference value: 80.8%); type: functional
[15] = biological target: T1, Proto-oncogene tyrosine-protein kinase ROS; test: Inhibition of ROS1 in human HCC78 cells assessed as reduction in AKT phosphorylation incubated for 48 hrs by Western blot method; type: cell-based
In short: as §1

HCC78 [16] = test: Induction of apoptosis in human HCC78 cells assessed as viable cells level at 20 nM incubated fro 48 hrs by Annexin-V FITC and propidium iodide staining based flow cytometry (reference value: 80.8%); type: functional
HCC78 [17] = test: Induction of apoptosis in human HCC78 cells assessed as viable cells level at 10 nM incubated fro 48 hrs by Annexin-V FITC and propidium iodide staining based flow cytometry (reference value: 80.8%); type: functional
HCC78 [18] = test: Induction of apoptosis in human HCC78 cells assessed as late apoptotic cells level at 5 nM incubated fro 48 hrs by Annexin-V FITC and propidium iodide staining based flow cytometry (reference value: 13.8%); type: functional
HCC78 [19] = test: Induction of apoptosis in human HCC78 cells incubated fro 48 hrs by Annexin-V FITC and propidium iodide staining based flow cytometry; type: functional, cell-based
HCC78 [20] = test: Induction of apoptosis in human HCC78 cells assessed as early apoptotic cells level at 5 nM incubated fro 48 hrs by Annexin-V FITC and propidium iodide staining based flow cytometry (reference value: 6.33%); type: functional
HCC78 [21] = test: Induction of apoptosis in human HCC78 cells assessed as late apoptotic cells level at 20 nM incubated fro 48 hrs by Annexin-V FITC and propidium iodide staining based flow cytometry (reference value: 13.8%); type: functional
[22] = biological target: T1, Proto-oncogene tyrosine-protein kinase ROS; test: Inhibition of ROS1 phosphorylation in human HCC78 cells incubated for 48 hrs by Western blot method; type: cell-based
In short: as §1

HCC78 [23] = test: Induction of apoptosis in human HCC78 cells assessed as necrotic cells level at 20 nM incubated fro 48 hrs by Annexin-V FITC and propidium iodide staining based flow cytometry (reference value: 0.06%); type: functional
CCD 19Lu = test: Cytotoxicity in human CCD-19Lu cells assessed as reduction in cell viability incubated for 72 hrs by MTT assay; type: cell-based
HCC78 [24] = test: Induction of apoptosis in human HCC78 cells assessed as necrotic cells level at 5 nM incubated fro 48 hrs by Annexin-V FITC and propidium iodide staining based flow cytometry (reference value: 0.06%); type: functional
HCC78 [25] = test: Cytotoxicity in human HCC78 cells assessed as reduction in cell viability incubated for 72 hrs by MTT assay; type: functional, cell-based; settings: HCC78, 72 h
In short: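 3000 cells per well, allowed to adhere overnight, then exposed to DMSO or a concentration series for 72 h. MTT (5 mg/ml stock) added for a further 4 h, and crystals dissolved in 10% SDS/0.1 mM HCl. A570 read. Viability expressed relative to untreated controls from at least 3 independent experiments. HCC78 cells were grown in RPMI-1640 with 10% FBS and penicillin/streptomycin at 37 °C under 5% CO2.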

[26] = biological target: T1, Proto-oncogene tyrosine-protein kinase ROS; test: Inhibition of ROS1 in human HCC78 cells assessed as reduction in STAT3 phosphorylation incubated for 48 hrs by Western blot method; type: cell-based
In short: as §1

HCC78 [27] = test: Induction of apoptosis in human HCC78 cells assessed as early apoptotic cells level at 20 nM incubated fro 48 hrs by Annexin-V FITC and propidium iodide staining based flow cytometry (reference value: 6.33%); type: functional

T1 sequence (P08922 whole entry): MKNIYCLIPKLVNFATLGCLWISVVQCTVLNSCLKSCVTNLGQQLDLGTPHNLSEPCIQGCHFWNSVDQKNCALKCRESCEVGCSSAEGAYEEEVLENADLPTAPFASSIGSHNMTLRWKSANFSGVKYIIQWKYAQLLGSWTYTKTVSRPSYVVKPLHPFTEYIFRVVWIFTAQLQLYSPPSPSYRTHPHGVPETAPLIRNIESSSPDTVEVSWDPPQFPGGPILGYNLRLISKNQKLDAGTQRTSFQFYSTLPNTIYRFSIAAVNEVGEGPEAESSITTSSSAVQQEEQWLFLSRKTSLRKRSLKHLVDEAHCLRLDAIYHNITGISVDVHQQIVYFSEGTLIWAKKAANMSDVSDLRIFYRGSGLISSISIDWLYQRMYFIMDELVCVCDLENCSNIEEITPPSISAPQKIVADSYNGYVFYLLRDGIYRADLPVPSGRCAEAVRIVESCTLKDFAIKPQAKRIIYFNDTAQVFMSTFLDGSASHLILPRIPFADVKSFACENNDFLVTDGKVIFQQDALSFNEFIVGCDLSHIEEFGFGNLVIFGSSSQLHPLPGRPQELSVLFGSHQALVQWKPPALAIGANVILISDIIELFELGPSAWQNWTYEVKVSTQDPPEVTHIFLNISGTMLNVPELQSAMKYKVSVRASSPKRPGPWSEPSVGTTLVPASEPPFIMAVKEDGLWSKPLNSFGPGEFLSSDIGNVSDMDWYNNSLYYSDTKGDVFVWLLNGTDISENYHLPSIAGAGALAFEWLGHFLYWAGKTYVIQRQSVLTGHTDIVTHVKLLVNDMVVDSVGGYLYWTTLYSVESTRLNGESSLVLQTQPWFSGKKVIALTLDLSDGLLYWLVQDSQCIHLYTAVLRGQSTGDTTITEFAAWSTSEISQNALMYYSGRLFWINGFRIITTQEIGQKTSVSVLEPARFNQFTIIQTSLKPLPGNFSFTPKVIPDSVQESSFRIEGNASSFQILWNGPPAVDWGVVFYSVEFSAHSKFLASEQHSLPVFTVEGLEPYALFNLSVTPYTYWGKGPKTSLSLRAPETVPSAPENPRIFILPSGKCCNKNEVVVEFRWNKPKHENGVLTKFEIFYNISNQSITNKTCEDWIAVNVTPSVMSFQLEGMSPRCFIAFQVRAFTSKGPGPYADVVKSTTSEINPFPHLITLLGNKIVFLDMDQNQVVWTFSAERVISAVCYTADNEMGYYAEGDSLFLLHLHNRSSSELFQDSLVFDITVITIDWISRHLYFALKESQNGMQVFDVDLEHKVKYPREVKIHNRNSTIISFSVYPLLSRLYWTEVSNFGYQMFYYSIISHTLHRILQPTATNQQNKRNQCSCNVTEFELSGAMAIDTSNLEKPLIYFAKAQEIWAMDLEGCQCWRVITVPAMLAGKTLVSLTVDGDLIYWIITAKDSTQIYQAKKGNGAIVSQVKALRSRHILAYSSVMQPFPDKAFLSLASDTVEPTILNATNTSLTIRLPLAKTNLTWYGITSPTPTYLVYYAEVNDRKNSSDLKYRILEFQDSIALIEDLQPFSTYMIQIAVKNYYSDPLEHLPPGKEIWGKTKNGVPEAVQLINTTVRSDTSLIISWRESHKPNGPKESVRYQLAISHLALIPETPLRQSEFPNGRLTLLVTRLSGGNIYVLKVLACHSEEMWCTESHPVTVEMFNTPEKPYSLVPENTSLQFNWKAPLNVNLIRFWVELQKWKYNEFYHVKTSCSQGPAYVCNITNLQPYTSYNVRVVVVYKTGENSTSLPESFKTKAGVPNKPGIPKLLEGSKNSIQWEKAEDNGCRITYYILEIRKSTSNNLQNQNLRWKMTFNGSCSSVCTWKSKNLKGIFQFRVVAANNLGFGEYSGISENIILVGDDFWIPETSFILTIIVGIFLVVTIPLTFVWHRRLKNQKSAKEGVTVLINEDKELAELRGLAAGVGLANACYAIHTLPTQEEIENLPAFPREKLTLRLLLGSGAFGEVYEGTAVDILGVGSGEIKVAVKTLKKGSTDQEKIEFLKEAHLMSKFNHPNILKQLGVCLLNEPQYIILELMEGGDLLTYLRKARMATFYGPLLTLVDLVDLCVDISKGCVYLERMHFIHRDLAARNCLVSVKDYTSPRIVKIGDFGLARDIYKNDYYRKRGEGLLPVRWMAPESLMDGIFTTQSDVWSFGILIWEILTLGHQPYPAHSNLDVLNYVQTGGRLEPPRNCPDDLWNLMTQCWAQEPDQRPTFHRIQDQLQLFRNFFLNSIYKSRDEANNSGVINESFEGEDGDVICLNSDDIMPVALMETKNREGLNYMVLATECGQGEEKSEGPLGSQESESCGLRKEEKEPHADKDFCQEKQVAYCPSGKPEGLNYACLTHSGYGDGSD

inhibition [1]: Active
inhibition [2]: Active
inhibition [3]: Active
inhibition [8]: Active
SMILES: C[C@@H](Oc1cc(-c2cnn(C3CCNCC3)c2)cnc1N)c1c(Cl)ccc(F)c1Cl [CRIZOTINIB]
Activity (HCC78 [4]): 27.2%
Activity (HCC78 [5]): 27.3%
Activity (HCC78 [6]): 0.662%
Activity (HCC78 [7]): 45.9%

SMILES: O=C1c2c(O)ccc(O)c2C(=O)c2c(NCCNCCO)ccc(NCCNCCO)c21 [MITOXANTRONE]
IC50 [9]: 3000 nM
Activity (HCC78 [10]): 0.076%
inhibition [11]: Dose-dependent effect
Activity (HCC78 [12]): 18.6%
Activity (HCC78 [13]): 18.7%
Activity (HCC78 [14]): 66.6%
inhibition [15]: Dose-dependent effect
Activity (HCC78 [16]): 63.8%
Activity (HCC78 [17]): 66.7%
Activity (HCC78 [18]): 16.9%
Activity (HCC78 [19]): Dose-dependent effect
Activity (HCC78 [20]): 16.4%
Activity (HCC78 [21]): 17.2%
inhibition [22]: Dose-dependent effect
Activity (HCC78 [23]): 0.048%
IC50 (CCD 19Lu): > 160 nM
Activity (HCC78 [24]): 0.089%
IC50 (HCC78 [25]): 13.8 nM
inhibition [26]: Dose-dependent effect
Activity (HCC78 [27]): 19.7%
